Assay results from ChEMBL document CHEMBL4229342, “Synthesis of novel proxyphylline derivatives with dual Anti-Candida albicans and anticancer activity” (Eur J Med Chem, 2018).

System: MCF7
Assay: Antiproliferative activity against human MCF7 cells assessed as cell viability at 25 uM after 72 hrs by MTT assay
Assay type: functional
Conditions: MCF7, 72 h, read-out: Activity
In short: (§1)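 MTT viability assay in CCRF-CEM and MCF-7 cells after 72 h exposure at 25, 50, 100 and 200 µM. Results are relative to control cells without inhibitor in 0.5% DMSO. Done in triplicate; values are means ± SD of three independent experiments.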

SMILES	viability at 25 µM [%]
CC(Cn1cnc2c1c(=O)n(C)c(=O)n2C)OC(=O)C1c2ccccc2-c2ccccc21 (centres undefined)	101

System: Candida albicans
Assay: Growth inhibition of Candida albicans ATCC 90028 at 0.0625 ug/ml incubated for 18 hrs at 35 degC by broth microdilution method relative to control
Assay type: functional
Conditions: ATCC 90028, 18 h, read-out: GI

SMILES	inhibition of growth at 0.0625 µg/mL [%]
CC(Cn1cnc2c1c(=O)n(C)c(=O)n2C)OC(=O)C1c2ccccc2-c2ccccc21 (centres undefined)	99.7

System: Candida albicans
Assay: Growth inhibition of Candida albicans ATCC 90028 at 0.125 ug/ml incubated for 4 hrs at 35 degC by broth microdilution method relative to control
Assay type: functional
Conditions: ATCC 90028, 4 h, read-out: GI

SMILES	inhibition of growth at 0.125 µg/mL [%]
CC(Cn1cnc2c1c(=O)n(C)c(=O)n2C)OC(=O)C1c2ccccc2-c2ccccc21 (centres undefined)	98.9

System: Candida albicans
Assay: Growth inhibition of Candida albicans ATCC 90028 at 2 ug/ml incubated for 18 hrs at 35 degC by broth microdilution method relative to control
Assay type: functional
Conditions: ATCC 90028, 18 h, read-out: GI

SMILES	inhibition of growth at 2 µg/mL [%]
CC(Cn1cnc2c1c(=O)n(C)c(=O)n2C)OC(=O)C1c2ccccc2-c2ccccc21 (centres undefined)	100

System: Candida albicans
Assay: Growth inhibition of Candida albicans ATCC 90028 at 2 ug/ml incubated for 4 hrs at 35 degC by broth microdilution method relative to control
Assay type: functional
Conditions: ATCC 90028, 4 h, read-out: GI

SMILES	inhibition of growth at 2 µg/mL [%]
CC(Cn1cnc2c1c(=O)n(C)c(=O)n2C)OC(=O)C1c2ccccc2-c2ccccc21 (centres undefined)	99.4

System: Candida albicans
Assay: Growth inhibition of Candida albicans ATCC 90028 at 1 ug/ml incubated for 4 hrs at 35 degC by broth microdilution method relative to control
Assay type: functional
Conditions: ATCC 90028, 4 h, read-out: GI

SMILES	inhibition of growth at 1 µg/mL [%]
CC(Cn1cnc2c1c(=O)n(C)c(=O)n2C)OC(=O)C1c2ccccc2-c2ccccc21 (centres undefined)	99.3

System: Candida albicans
Assay: Growth inhibition of Candida albicans ATCC 90028 at 0.25 ug/ml incubated for 4 hrs at 35 degC by broth microdilution method relative to control
Assay type: functional
Conditions: ATCC 90028, 4 h, read-out: GI

SMILES	inhibition of growth at 0.25 µg/mL [%]
CC(Cn1cnc2c1c(=O)n(C)c(=O)n2C)OC(=O)C1c2ccccc2-c2ccccc21 (centres undefined)	99

System: CCRF-CEM
Assay: Antiproliferative activity against human CCRF-CEM cells assessed as cell viability at 50 uM after 72 hrs by MTT assay
Assay type: functional
Conditions: read-out: Activity
In short: as §1

SMILES	viability at 50 µM [%]
CC(Cn1cnc2c1c(=O)n(C)c(=O)n2C)OC(=O)C1c2ccccc2-c2ccccc21 (centres undefined)	2.8

System: MCF7
Assay: Antiproliferative activity against human MCF7 cells assessed as cell viability at 200 uM after 72 hrs by MTT assay
Assay type: functional
Conditions: MCF7, 72 h, read-out: Activity
In short: as §1

SMILES	viability at 200 µM [%]
CC(Cn1cnc2c1c(=O)n(C)c(=O)n2C)OC(=O)C1c2ccccc2-c2ccccc21 (centres undefined)	28.3

System: Candida albicans
Assay: Growth inhibition of Candida albicans ATCC 90028 at 0.5 ug/ml incubated for 18 hrs at 35 degC by broth microdilution method relative to control
Assay type: functional
Conditions: ATCC 90028, 18 h, read-out: GI

SMILES	inhibition of growth at 0.5 µg/mL [%]
CC(Cn1cnc2c1c(=O)n(C)c(=O)n2C)OC(=O)C1c2ccccc2-c2ccccc21 (centres undefined)	99.8

System: Candida albicans
Assay: Fungicidal activity against Candida albicans ATCC 90028 assessed as log reduction in cell viability at 16 ug/ml after 48 hrs at 35 degC
Assay type: functional
Conditions: not given
In short: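 MFC assay on C. albicans ATCC 90028 following M27-A3, at the molar equivalent of 16 µg/mL. CFU of treated cells were compared with CFU of the untreated inoculum. Activity is given as lg R = lg CFU/mL control − lg CFU/mL treated, and lg R ≥3 was defined as fungicidal. Values are means of two independent experiments.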

SMILES	log(activity)
CC(Cn1cnc2c1c(=O)n(C)c(=O)n2C)OC(=O)C1c2ccccc2-c2ccccc21 (centres undefined)	0.8

System: MCF7
Assay: Antiproliferative activity against human MCF7 cells assessed as cell viability at 100 uM after 72 hrs by MTT assay
Assay type: functional
Conditions: MCF7, 72 h, read-out: Activity
In short: as §1

SMILES	viability at 100 µM [%]
CC(Cn1cnc2c1c(=O)n(C)c(=O)n2C)OC(=O)C1c2ccccc2-c2ccccc21 (centres undefined)	63.5

System: Candida albicans
Assay: Growth inhibition of Candida albicans ATCC 90028 at 16 ug/ml incubated for 18 hrs at 35 degC by broth microdilution method relative to control
Assay type: functional
Conditions: ATCC 90028, 18 h, read-out: GI

SMILES	inhibition of growth at 16 µg/mL [%]
CC(Cn1cnc2c1c(=O)n(C)c(=O)n2C)OC(=O)C1c2ccccc2-c2ccccc21 (centres undefined)	99.8

System: Candida albicans
Assay: Growth inhibition of Candida albicans ATCC 90028 at 0.125 ug/ml incubated for 18 hrs at 35 degC by broth microdilution method relative to control
Assay type: functional
Conditions: ATCC 90028, 18 h, read-out: GI

SMILES	inhibition of growth at 0.125 µg/mL [%]
CC(Cn1cnc2c1c(=O)n(C)c(=O)n2C)OC(=O)C1c2ccccc2-c2ccccc21 (centres undefined)	99.7

System: Candida albicans
Assay: Growth inhibition of Candida albicans ATCC 90028 at 0.0313 ug/ml incubated for 18 hrs at 35 degC by broth microdilution method relative to control
Assay type: functional
Conditions: ATCC 90028, 18 h, read-out: GI

SMILES	inhibition of growth at 0.0313 µg/mL [%]
CC(Cn1cnc2c1c(=O)n(C)c(=O)n2C)OC(=O)C1c2ccccc2-c2ccccc21 (centres undefined)	99.8

System: Candida albicans
Assay: Growth inhibition of Candida albicans ATCC 90028 at 0.25 ug/ml incubated for 18 hrs at 35 degC by broth microdilution method relative to control
Assay type: functional
Conditions: ATCC 90028, 18 h, read-out: GI

SMILES	inhibition of growth at 0.25 µg/mL [%]
CC(Cn1cnc2c1c(=O)n(C)c(=O)n2C)OC(=O)C1c2ccccc2-c2ccccc21 (centres undefined)	99.9

System: Candida albicans
Assay: Growth inhibition of Candida albicans ATCC 90028 at 0.5 ug/ml incubated for 4 hrs at 35 degC by broth microdilution method relative to control
Assay type: functional
Conditions: ATCC 90028, 4 h, read-out: GI

SMILES	inhibition of growth at 0.5 µg/mL [%]
CC(Cn1cnc2c1c(=O)n(C)c(=O)n2C)OC(=O)C1c2ccccc2-c2ccccc21 (centres undefined)	99.1

System: Candida albicans
Assay: Growth inhibition of Candida albicans ATCC 90028 at 8 ug/ml incubated for 48 hrs at 35 degC by broth microdilution method relative to control
Assay type: functional
Conditions: ATCC 90028, 48 h, read-out: GI

SMILES	inhibition of growth at 8 µg/mL [%]
CC(Cn1cnc2c1c(=O)n(C)c(=O)n2C)OC(=O)C1c2ccccc2-c2ccccc21 (centres undefined)	99.4

System: MCF7
Assay: Antiproliferative activity against human MCF7 cells assessed as cell viability at 50 uM after 72 hrs by MTT assay
Assay type: functional
Conditions: MCF7, 72 h, read-out: Activity
In short: as §1

SMILES	viability at 50 µM [%]
CC(Cn1cnc2c1c(=O)n(C)c(=O)n2C)OC(=O)C1c2ccccc2-c2ccccc21 (centres undefined)	85.1

System: Candida albicans
Assay: Growth inhibition of Candida albicans ATCC 90028 at 0.0625 ug/ml incubated for 4 hrs at 35 degC by broth microdilution method relative to control
Assay type: functional
Conditions: ATCC 90028, 4 h, read-out: GI

SMILES	inhibition of growth at 0.0625 µg/mL [%]
CC(Cn1cnc2c1c(=O)n(C)c(=O)n2C)OC(=O)C1c2ccccc2-c2ccccc21 (centres undefined)	99

System: CCRF-CEM
Assay: Antiproliferative activity against human CCRF-CEM cells assessed as cell viability at 25 uM after 72 hrs by MTT assay
Assay type: functional
Conditions: read-out: Activity
In short: as §1

SMILES	viability at 25 µM [%]
CC(Cn1cnc2c1c(=O)n(C)c(=O)n2C)OC(=O)C1c2ccccc2-c2ccccc21 (centres undefined)	41.5

System: Candida albicans
Assay: Growth inhibition of Candida albicans ATCC 90028 at 1 ug/ml incubated for 18 hrs at 35 degC by broth microdilution method relative to control
Assay type: functional
Conditions: ATCC 90028, 18 h, read-out: GI

SMILES	inhibition of growth at 1 µg/mL [%]
CC(Cn1cnc2c1c(=O)n(C)c(=O)n2C)OC(=O)C1c2ccccc2-c2ccccc21 (centres undefined)	99.8

System: Candida albicans
Assay: Growth inhibition of Candida albicans ATCC 90028 at 4 ug/ml incubated for 18 hrs at 35 degC by broth microdilution method relative to control
Assay type: functional
Conditions: ATCC 90028, 18 h, read-out: GI

SMILES	inhibition of growth at 4 µg/mL [%]
CC(Cn1cnc2c1c(=O)n(C)c(=O)n2C)OC(=O)C1c2ccccc2-c2ccccc21 (centres undefined)	100

System: Candida albicans
Assay: Growth inhibition of Candida albicans ATCC 90028 at 8 ug/ml incubated for 18 hrs at 35 degC by broth microdilution method relative to control
Assay type: functional
Conditions: ATCC 90028, 18 h, read-out: GI

SMILES	inhibition of growth at 8 µg/mL [%]
CC(Cn1cnc2c1c(=O)n(C)c(=O)n2C)OC(=O)C1c2ccccc2-c2ccccc21 (centres undefined)	99.8

System: Candida albicans
Assay: Growth inhibition of Candida albicans ATCC 90028 at 16 ug/ml incubated for 48 hrs at 35 degC by broth microdilution method relative to control
Assay type: functional
Conditions: ATCC 90028, 48 h, read-out: GI

SMILES	inhibition of growth at 16 µg/mL [%]
CC(Cn1cnc2c1c(=O)n(C)c(=O)n2C)OC(=O)C1c2ccccc2-c2ccccc21 (centres undefined)	99.3

System: CCRF-CEM
Assay: Antiproliferative activity against human CCRF-CEM cells assessed as cell viability at 200 uM after 72 hrs by MTT assay
Assay type: functional
Conditions: read-out: Activity
In short: as §1

SMILES	viability at 200 µM [%]
CC(Cn1cnc2c1c(=O)n(C)c(=O)n2C)OC(=O)C1c2ccccc2-c2ccccc21 (centres undefined)	2.3

System: Candida albicans
Assay: Growth inhibition of Candida albicans ATCC 90028 at 8 ug/ml incubated for 4 hrs at 35 degC by broth microdilution method relative to control
Assay type: functional
Conditions: ATCC 90028, 4 h, read-out: GI

SMILES	inhibition of growth at 8 µg/mL [%]
CC(Cn1cnc2c1c(=O)n(C)c(=O)n2C)OC(=O)C1c2ccccc2-c2ccccc21 (centres undefined)	99.4

System: Candida albicans
Assay: Growth inhibition of Candida albicans ATCC 90028 at 0.0313 ug/ml incubated for 4 hrs at 35 degC by broth microdilution method relative to control
Assay type: functional
Conditions: ATCC 90028, 4 h, read-out: GI

SMILES	inhibition of growth at 0.0313 µg/mL [%]
CC(Cn1cnc2c1c(=O)n(C)c(=O)n2C)OC(=O)C1c2ccccc2-c2ccccc21 (centres undefined)	99.3

System: CCRF-CEM
Assay: Antiproliferative activity against human CCRF-CEM cells assessed as cell viability at 100 uM after 72 hrs by MTT assay
Assay type: functional
Conditions: read-out: Activity
In short: as §1

SMILES	viability at 100 µM [%]
CC(Cn1cnc2c1c(=O)n(C)c(=O)n2C)OC(=O)C1c2ccccc2-c2ccccc21 (centres undefined)	0.1
